GalR3 antagonist: blocks the human galanin receptor 3. HEK293 GalR3-CNG cAMP membrane potential fluorescence; galR3 body fused to GalR1 C-terminus. O60755. inhibition, % at 3 µM. AID 651719. 360,000 tested, 0.44% active;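 active = inhibition above the screen-wide average plus 3 SD, cut at about 13% in these data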;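 note: forskolin and galanin both at EC90 stimulate the cells; cAMP rise reported by CNG channel membrane potential dye signal; 0% = forskolin plus galanin with DMSO and 100% = forskolin alone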
Target sequence (O60755 1-299 limits assumed): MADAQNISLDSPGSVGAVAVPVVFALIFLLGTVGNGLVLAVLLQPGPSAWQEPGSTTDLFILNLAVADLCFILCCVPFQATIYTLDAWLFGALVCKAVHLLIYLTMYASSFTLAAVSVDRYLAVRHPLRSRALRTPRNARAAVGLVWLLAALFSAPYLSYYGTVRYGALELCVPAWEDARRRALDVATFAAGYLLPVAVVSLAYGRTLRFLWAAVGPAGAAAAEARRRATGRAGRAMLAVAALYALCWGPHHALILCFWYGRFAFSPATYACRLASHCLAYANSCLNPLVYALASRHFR
COUP-TFII inh: NR2F2 (human) inhibition, primary screen; inhibition, % at 8.6 µM; 370,000 tested, 0.7% active; HEK293T NGFI-A luciferase reporter, luminescence; P24468;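 active = inhibition above a per-plate cutoff, mean inhibition of test wells between control levels plus 3 SD, cut at about 38% in these data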;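 note: cells cotransfected with COUP-TFII expression vector driving the NGFI-A reporter; 0% = median of COUP-TF2 test wells and 100% = reporter-only cells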
Target sequence (P24468 whole entry, looked up): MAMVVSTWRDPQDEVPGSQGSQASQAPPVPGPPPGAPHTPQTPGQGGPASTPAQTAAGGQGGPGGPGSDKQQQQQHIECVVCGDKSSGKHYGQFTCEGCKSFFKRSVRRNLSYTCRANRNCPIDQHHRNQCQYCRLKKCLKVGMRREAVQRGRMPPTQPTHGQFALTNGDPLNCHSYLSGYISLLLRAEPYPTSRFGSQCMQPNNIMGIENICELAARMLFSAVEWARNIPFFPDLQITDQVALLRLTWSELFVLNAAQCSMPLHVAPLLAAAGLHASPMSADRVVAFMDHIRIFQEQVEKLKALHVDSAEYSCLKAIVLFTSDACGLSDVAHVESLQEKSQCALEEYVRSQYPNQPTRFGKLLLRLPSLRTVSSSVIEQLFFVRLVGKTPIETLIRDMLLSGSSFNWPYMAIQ
NR2E3 ag-1: agonists of human nuclear receptor NR2E3 | GST-NR2E3/biotin-RetCOR TR-FRET, 1536-well | inhibition of corepressor binding, % at 4.78 µM | 320,000 tested, 0.12% active | AID 2300;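 active = percent inhibition above the cutoff of mean plus 3 SD of all tested compounds, set per screening campaign, cut at about 20% in these data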;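 note: 0% = DMSO wells and 100% = biotin wells as full block of FRET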
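Test system: GST-NR2E3 and biotin-RetCOR proteins | Quantity: 1.35 nM GST-tagged NR2E3 final | Medium: Tris pH 7.5 | Also added: 7 nM biotin-RetCOR | Dosing: Compound at 4.8 µM, single dose | Timing: 5 h at 4 °C | Detection: Time-resolved FRET | Read-out basis: Percent inhibition | Benchmarks: Biotin wells as high control, 0.6% DMSO wells as low control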
NR2E3 ag-2: agonists of human NR2E3 nuclear receptor. CHO-S Gal4-NCOR/VP16-NR2E3 two-hybrid, luciferase. inhibition of corepressor binding, % at 3.98 µM. 360,000 tested, 0.35% active. AID 602229;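 active = inhibition above the mean of all tested compounds plus 3 SD, cut at about 70% in these data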;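 note: 0% = DMSO with NR2E3 transfected cells and 100% = cells lacking NR2E3 construct; higher means lower luciferase signal from less NR2E3 corepressor binding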
SMARCA2 act: SMARCA2 function activation, primary screen. AID 652017. 370,000 tested, 1% active. activation, % at 9.1 µM. MG213 cells, MMTV-luciferase reporter, dexamethasone, overnight; in the data active = activation above about 7.8%;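 note: 0% = vehicle wells and 100% = reference activator wells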
NR2E3 ag confirm: confirmation of human NR2E3 agonists; 2,300 tested, 51% active; inhibition, % at 3.98 µM; CHO-S mammalian two-hybrid NR2E3-NCOR, luciferase luminescence; shares compounds with NR2E3 ag-2;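 active = average inhibition above a cutoff equal to the mean inhibition of all tested compounds plus one SD, cut at about 70% in these data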;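 note: 0% = DMSO in NR2E3 cells and 100% = DMSO in cells lacking NR2E3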
VP16 counter: GAL4-VP16 reporter inhibition in NR2E3 agonist counterscreen; shares compounds with NR2E3 ag-2; CHO-S GAL4-VP16 luciferase reporter, luminescence; inhibition, % at 3.98 µM; 2,300 tested, 29% active; AID 624379;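 active = mean inhibition above a cutoff equal to the average over all tested compounds plus one standard deviation, cut at about 70% in these data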;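 note: luciferase from a UAS reporter driven by GAL4-VP16 transactivation; 0% = DMSO with VP16-transfected cells and 100% = DMSO with cells lacking VP16; higher means less reporter light so more repression of VP16 activity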
Starred values were filed as active, the others as inactive; / = not tested or not shown. The list is not random: actives were taken first. Their share in the collection is about 2.2%.

SMILES | GalR3 antagonist | COUP-TFII inh | NR2E3 ag-1 | NR2E3 ag-2 | SMARCA2 act | NR2E3 ag confirm | VP16 counter
COc1cccc2[nH]c3c(N4CCC(C(N)=O)CC4)ncnc3c12 | 0 | -12 | 0 | -48 | 2 | / | /
O=C(Nc1ccc(F)c(Cl)c1)c1cc(C2CCCCN2C(=O)c2ccc(Cl)cc2)on1 (centres undefined) | -9 | -7 | / | -16 | -1 | / | /
O=C(N/N=C/c1cccc2ccccc12)c1ccccc1Cl | -9 | -1 | / | -45 | 4 | / | /
Cc1cc(C(=O)CSc2nc3ccc(Cl)cc3[nH]2)c(C)n1CC1CCCO1 (centres undefined) | -5 | 18 | 0 | 57 | -5 | 80* | 64
COC(=O)C1=C(CN2CCc3ccccc32)NC(=O)NC1c1cc(C)ccc1C (centres undefined) | 0 | 11 | 1 | 9 | 1 | / | /
O=C(c1ccc(O)c(Br)c1)c1cc(Br)ccc1O | 4 | 3 | / | 85* | -3 | 96* | 74*
O=C(c1cccc(NS(=O)(=O)c2cccc(C(F)(F)F)c2)c1)N1CCOCC1 | -4 | -3 | 3 | 12 | 0 | / | /
Cc1[nH]n2c(=O)cc(-c3ccc([N+](=O)[O-])cc3)nc2c1-c1ccccc1 | -1 | 3 | -1 | 97* | 0 | 99* | 58
CCOC(=O)[C@]12CCCCC/C=C\1N(CCc1ccc(Cl)cc1)C(=O)[C@H]2CC(=O)N1CCN(C(=O)c2ccco2)CC1 | / | -1 | / | / | -1 | / | /
CN(c1ccc(OCC(=O)Nc2ccc(S(N)(=O)=O)cc2)cc1)S(=O)(=O)c1ccc(F)cc1 | -6 | 19 | / | -16 | -5 | / | /
COc1ccc(NC(=O)CSc2nc3sc(C)cc3c(=O)n2C)c(OC)c1 | -6 | -5 | -3 | 62 | -2 | 46 | 37
C=CCn1c(C)cc(C(=O)CN2C(=O)c3ccccc3S2(=O)=O)c1C | / | / | 2 | 56 | / | 76* | 34
O=C1NC(=Nc2ccccc2)S/C1=C\c1cccnc1 | 2 | 5 | 0 | 0 | -5 | / | /
O=C(CSCc1ccccc1)N=Nc1c(O)[nH]c2ccccc12 | 4 | -19 | 1 | 8 | 2 | / | /
O=C(COc1ccccc1F)Nc1ccc2c(c1)OCCO2 | -6 | -42 | 4 | 74* | 3 | 10 | -6
c1ccc(-c2nc3ccccn3c2NC2CCCC2)nc1 | -6 | 4 | -2 | 60 | -2 | 9 | -19
CC(C)CNS(=O)(=O)c1ccc(CCC(=O)N2CCN(c3ccccc3)CC2)cc1 | -3 | 14 | 1 | 7 | 0 | / | /
CC(C)CNc1cccc2c1S(=O)(=O)N(Cc1cn(Cc3ccc(F)cc3)nn1)Cc1ccccc1O2 | / | 4 | / | / | -5 | / | /
O=C(Nc1nnc(-c2cccs2)o1)c1cc(-c2ccccc2)nc2ccccc12 | -2 | -12 | 0 | 71* | -1 | 99* | 13
Cc1ccc(S(=O)(=O)N2[C@@H](c3ccc(C(C)(C)C)cc3)C(C(=O)O)=CC[C@H]2c2cccs2)cc1 | -2 | 15 | / | 51 | 1 | -4 | -5
O=NN(CC(=O)NNc1ccccc1)CC(=O)NNc1ccccc1 | -6 | -2 | / | 73* | 0 | 74* | -2
CC(=O)N1CC(C)Sc2ccc(S(=O)(=O)NCCc3ccc(C)cc3)cc21 (centres undefined) | 7 | 29 | 3 | 80* | -4 | 74* | 68
O=C(OC12CCCN(C1)/C(=C/c1cccc(Cl)c1)C2)c1ccc(Cl)cc1 (centres undefined) | / | 3 | / | / | -4 | / | /
CC1(c2ccc3ccccc3c2)NC(=O)N(CC(=O)N2CCN(Cc3ccccc3)CC2)C1=O (centres undefined) | / | / | 2 | 64 | / | 70* | 57
Cc1ccc([C@@H]2CC=C(C(=O)O)[C@H](c3ccc(Br)cc3)N2S(=O)(=O)c2ccc(C)cc2)cc1 | -6 | 10 | / | 64 | -1 | 25 | 4
SMILES | GalR3 antagonist | COUP-TFII inh | NR2E3 ag-1 | NR2E3 ag-2 | SMARCA2 act | NR2E3 ag confirm | VP16 counter
CCCCNc1nc2c(c(=O)[nH]c(=O)n2C)n1CCCc1ccccc1 | 1 | -1 | / | -11 | 2 | / | /
O=C(Nc1ccc(F)cc1)OCc1cn(Cc2cccc(Cl)c2)nn1 | / | -1 | / | / | -2 | / | /
O=C(O)CCCc1nc2ccccc2s1 | -6 | 8 | -3 | -11 | 1 | / | /
O=S1(=O)c2ccc(N3CCN(Cc4ccccc4F)CC3)cc2Oc2ccccc2CN1Cc1cn(Cc2ccccc2C(F)(F)F)nn1 | / | -9 | / | / | -1 | / | /
CC(=O)c1ccc(OCc2cc(C(=O)N3CCC(c4ccncc4)CC3)no2)cc1 | -4 | 15 | -4 | 90* | -2 | 71* | 74*
CCOC(=O)CC[C@@H]1CC[C@]2(CCCN(S(=O)(=O)C3CCCCC3)C2)O1 | / | -6 | / | / | -1 | / | /
O=C(NN1C(=O)/C(=C/c2cccs2)SC1=S)c1ccncc1 | 1 | 4 | -4 | -26 | 6 | / | /
N#Cc1c(Cl)nsc1NC(=O)c1ccccc1 | -3 | 15 | 4 | 85* | -3 | 99* | 88*
O=C(Nc1ccc(Cn2cccn2)cc1)c1ccc(COc2ccccc2Br)cc1 | -8 | 24 | -4 | 64 | -4 | 86* | -15
CCOc1ccc(CCNC(=O)c2cc3ccsc3n2C)cc1OC | / | 10 | / | / | -5 | / | /
O=S1(=O)c2cccc3cccc(c23)N1Cc1nnc(-c2ccccc2Br)o1 | -3 | 26 | -6 | 69 | -4 | 87* | 72*
COc1ccc(N=Nc2[nH]c3ccc(C)cc3c2O)cc1 | -1 | -9 | 4 | -33 | 0 | / | /
O=C1C=CC2(C=C1)O[C@H](Cc1ccccc1)[C@@H](Cc1ccccc1)O2 | 0 | 100* | / | 100* | -13 | 100* | 68
Cc1ccc(-c2nc(CSCC(=O)NCC3CCCO3)c(C)o2)cc1 (centres undefined) | -6 | -9 | 1 | 49 | 3 | 62 | 45
COc1ccc(NC(=O)Nc2ccc(OCc3ccccc3)cc2)cn1 | -8 | 11 | / | 13 | -2 | / | /
Cc1cc2nc(-c3cccc(Cl)c3)c(Cc3ccccc3)n2c(C)c1Br | / | / | / | 60 | / | 29 | -15
Cc1ccnc(N2CCCC(C(=O)Nc3ccc(C)c(C)c3)C2)n1 (centres undefined) | -6 | -9 | 5 | -46 | -3 | / | /
CCOC(=O)c1c(-n2cnnn2)sc2c1CCCC2 | -6 | 5 | 3 | -13 | -4 | / | /
COC(=O)[C@]12C[C@H](CC(=O)NCc3ccc(C)o3)C(=O)N(CCc3ccc(OC)c(OC)c3)C1=C[C@H](C(C)(C)C)O[C@@H]2C | / | 11 | / | / | -1 | / | /
